In ChEMBL document CHEMBL1138395, “Adamantane sulfone and sulfonamide 11-beta-HSD1 Inhibitors” (Bioorg Med Chem Lett, 2007):
pIC50, pKi: −log10 of the molar value.

What was measured:
[1] = target: T1, 11-beta-hydroxysteroid dehydrogenase type 2 (Homo sapiens, UniProt P80365); assay: Inhibition of human HSD2 assessed as interconversion of cortisone to cortisol
T1 sequence (P80365 whole entry): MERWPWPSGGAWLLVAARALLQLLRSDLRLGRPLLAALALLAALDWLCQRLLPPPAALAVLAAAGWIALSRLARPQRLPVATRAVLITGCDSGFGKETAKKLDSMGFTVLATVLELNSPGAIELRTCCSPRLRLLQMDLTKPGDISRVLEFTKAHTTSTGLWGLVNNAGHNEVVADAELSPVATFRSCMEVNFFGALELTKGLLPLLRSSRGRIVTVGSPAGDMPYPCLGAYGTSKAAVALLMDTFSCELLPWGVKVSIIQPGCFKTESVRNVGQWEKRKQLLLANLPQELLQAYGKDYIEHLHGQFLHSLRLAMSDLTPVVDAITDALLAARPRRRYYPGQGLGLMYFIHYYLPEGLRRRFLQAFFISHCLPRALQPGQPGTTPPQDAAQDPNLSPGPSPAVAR

[2] = target: T2, 11-beta-hydroxysteroid dehydrogenase 1 (Homo sapiens, UniProt P28845); assay: Inhibition of human HSD1 expressed in HEK cells; format: cell-based, HEK293
T2 sequence (P28845 whole entry): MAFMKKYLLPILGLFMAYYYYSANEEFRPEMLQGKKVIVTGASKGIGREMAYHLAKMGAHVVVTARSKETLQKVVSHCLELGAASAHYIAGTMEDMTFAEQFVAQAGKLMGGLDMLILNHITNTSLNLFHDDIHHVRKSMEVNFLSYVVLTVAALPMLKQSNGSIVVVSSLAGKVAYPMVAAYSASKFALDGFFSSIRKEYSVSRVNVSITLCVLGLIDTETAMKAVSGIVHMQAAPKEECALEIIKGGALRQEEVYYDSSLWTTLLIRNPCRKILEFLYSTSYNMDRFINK

[3] = Metabolic stability in mouse liver microsomes assessed as compound remaining after 30 mins; format: ADME, Microsome; settings: read-out: Stability
How it was run: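 Test compound incubated with mouse liver microsomes for 30 min; percent of parent compound remaining afterward reported.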

[4] = target: T2, 11-beta-hydroxysteroid dehydrogenase 1; assay: Inhibition of human HSD1 assessed as interconversion of cortisone to cortisol
[5] = target: 11-beta-hydroxysteroid dehydrogenase 1 (Mus musculus, UniProt P50172); assay: Inhibition of mouse HSD1 assessed as interconversion of cortisone to cortisol
Sequence of 11-beta-hydroxysteroid dehydrogenase 1 (Mus musculus, UniProt P50172) (P50172 whole entry): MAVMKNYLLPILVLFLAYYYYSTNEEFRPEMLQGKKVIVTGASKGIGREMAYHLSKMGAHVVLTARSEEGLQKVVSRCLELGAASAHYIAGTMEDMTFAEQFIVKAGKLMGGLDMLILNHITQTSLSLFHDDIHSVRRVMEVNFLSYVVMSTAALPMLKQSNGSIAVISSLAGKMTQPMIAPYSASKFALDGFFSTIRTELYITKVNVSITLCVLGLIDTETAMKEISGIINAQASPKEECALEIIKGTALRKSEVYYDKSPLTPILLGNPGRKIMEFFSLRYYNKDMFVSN
How it was run: (§1)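 Enzyme inhibition measured as blocking the interconversion between cortisone and cortisol by mouse HSD1 (reported as Ki) or mouse HSD2 (reported as IC50); values are means of at least two experiments.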

[6] = target: T3, 11-beta-hydroxysteroid dehydrogenase type 2 (Mus musculus, UniProt P51661); assay: Inhibition of mouse HSD2 assessed as interconversion of cortisone to cortisol; how it was run: as §1
T3 sequence (P51661 whole entry): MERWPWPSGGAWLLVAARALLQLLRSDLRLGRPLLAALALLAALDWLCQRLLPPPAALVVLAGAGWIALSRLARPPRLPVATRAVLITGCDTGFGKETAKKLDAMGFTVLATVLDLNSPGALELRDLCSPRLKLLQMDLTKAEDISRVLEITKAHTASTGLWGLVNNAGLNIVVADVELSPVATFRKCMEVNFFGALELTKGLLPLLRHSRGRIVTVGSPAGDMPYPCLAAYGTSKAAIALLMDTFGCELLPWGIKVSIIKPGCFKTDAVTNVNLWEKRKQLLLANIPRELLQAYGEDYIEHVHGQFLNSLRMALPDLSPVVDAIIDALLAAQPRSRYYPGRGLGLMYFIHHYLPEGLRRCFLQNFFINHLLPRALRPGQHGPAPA

Mus musculus [7] = assay: Ex vivo inhibition of brain 11-beta-HSD1 in DIO mouse at 30 mg/kg, po after 16 hrs; format: functional
How it was run: (§2)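 DIO mice dosed orally at 30 mpk; animals killed 1, 7 and 16 h after the dose and liver, fat and brain taken. Ex vivo 11-β-HSD1 activity (cortisol levels) in tissue was measured and percent inhibition expressed relative to vehicle-dosed animals; means from two animals per point.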

Mus musculus [8] = assay: Ex vivo inhibition of fat 11-beta-HSD1 in DIO mouse at 30 mg/kg, po after 16 hrs; format: functional; how it was run: as §2
[9] = Volume of distribution at steady state in monkey at 2.5 mg/kg; format: ADME, organism-based, Macaca mulatta; set-up: dose 2.5 mg/kg; settings: rhesus monkey, in vivo, read-out: Vdss
Mus musculus [10] = assay: Ex vivo inhibition of liver 11-beta-HSD1 in DIO mouse at 30 mg/kg, po after 16 hrs; format: functional; how it was run: as §2
[11] = Volume of distribution at terminal phase in monkey at 2.5 mg/kg; format: ADME, organism-based, Macaca mulatta; set-up: dose 2.5 mg/kg; settings: rhesus monkey, in vivo, read-out: Vbeta
[12] = Metabolic stability in monkey hepatocytes assessed as intrinsic clearance; format: ADME, cell-based, Macaca mulatta, Liver, Hepatocyte; settings: rhesus monkey
How it was run: (§3)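 Intrinsic clearance (L/h/kg) determined from incubations with liver microsomes (mouse, monkey, human) or hepatocytes (mouse, monkey); values are means of three experiments.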

[13] = Half life in mouse at 10 mg/kg, iv; format: ADME, organism-based; set-up: dose 10 mg/kg, route intravenous; settings: in vivo
[14] = Plasma clearance in mouse at 10 mg/kg, iv; format: ADME, organism-based; set-up: dose 10 mg/kg, route intravenous
Mus musculus [15] = assay: Ex vivo inhibition of brain 11-beta-HSD1 in DIO mouse at 30 mg/kg, po after 7 hrs; format: functional; how it was run: as §2
[16] = Oral bioavailability in monkey at 2.5 mg/kg; format: ADME, organism-based, Macaca mulatta; settings: rhesus monkey, in vivo
[17] = Metabolic stability in human liver microsomes assessed as intrinsic clearance; format: ADME, Microsome; how it was run: as §3
[18] = Metabolic stability in mouse liver microsomes assessed as intrinsic clearance; format: ADME, Microsome; how it was run: as §3
[19] = AUC in mouse at 10 mg/kg, po; format: ADME, organism-based; set-up: dose 10 mg/kg, route oral; settings: plasma
[20] = Volume of distribution at steady state in mouse at 10 mg/kg; format: ADME, organism-based; set-up: dose 10 mg/kg; settings: in vivo, read-out: Vdss
Mus musculus [21] = assay: Ex vivo inhibition of fat 11-beta-HSD1 in DIO mouse at 30 mg/kg, po after 7 hrs; format: functional; how it was run: as §2
[22] = Half life in monkey at 2.5 mg/kg, iv; format: ADME, organism-based, Macaca mulatta; set-up: dose 2.5 mg/kg, route intravenous; settings: rhesus monkey, in vivo
Mus musculus [23] = assay: Ex vivo inhibition of liver 11-beta-HSD1 in DIO mouse at 30 mg/kg, po after 7 hrs; format: functional; how it was run: as §2
Mus musculus [24] = assay: Ex vivo inhibition of liver 11-beta-HSD1 in DIO mouse at 30 mg/kg, po after 1 hr; format: functional; how it was run: as §2
Mus musculus [25] = assay: Ex vivo inhibition of brain 11-beta-HSD1 in DIO mouse at 30 mg/kg, po after 1 hr; format: functional; how it was run: as §2
[26] = AUC in monkey at 2.5 mg/kg, po; format: ADME, organism-based, Macaca mulatta; set-up: dose 2.5 mg/kg, route oral; settings: rhesus monkey, plasma
Mus musculus [27] = assay: Ex vivo inhibition of fat 11-beta-HSD1 in DIO mouse at 30 mg/kg, po after 1 hr; format: functional; how it was run: as §2
[28] = Plasma clearance in monkey at 2.5 mg/kg, iv; format: ADME, organism-based, Macaca mulatta; set-up: dose 2.5 mg/kg, route intravenous; settings: rhesus monkey
[29] = Oral bioavailability in mouse at 10 mg/kg; format: ADME, organism-based; settings: in vivo
[30] = Metabolic stability in mouse hepatocytes assessed as intrinsic clearance; format: ADME, cell-based, Liver, Hepatocyte; how it was run: as §3
[31] = Metabolic stability in monkey liver microsomes assessed as intrinsic clearance; format: ADME, Macaca mulatta, Microsome; settings: rhesus monkey; how it was run: as §3
[32] = Volume of distribution at terminal phase in mouse at 10 mg/kg; format: ADME, organism-based; set-up: dose 10 mg/kg; settings: in vivo, read-out: Vbeta

## CC(C)(Oc1ccccc1Cl)C(=O)N[C@H]1C2CC3CC1C[C@](S(N)(=O)=O)(C3)C2
[1]
  pIC50: 5.26
[2]
  pIC50: 7.08
[3]
  remaining at 0.5 h: 36%
[4]
  pKi: 8.40
[5]
  pKi: 8.70
[6]
  pIC50: < 4.00

## CN(C)S(=O)(=O)[C@]12CC3CC(C1)[C@@H](NC(=O)C(C)(C)Oc1ccc(Cl)cc1)C(C3)C2
[3]
  remaining at 0.5 h: < 1%
[5]
  pKi: 7.68
[6]
  pIC50: 4.00

## CC(C)(Oc1ccc(F)cc1Cl)C(=O)N[C@H]1C2CC3CC1C[C@](S(C)(=O)=O)(C3)C2
Mus musculus [7]
  inhibition in vivo at 30 mg/kg: 77%
Mus musculus [8]
  inhibition in vivo at 30 mg/kg: 86%
[9]
  Vd: 2.7 L/kg
Mus musculus [10]
  inhibition in vivo at 30 mg/kg: 89%
[11]
  Vd: 3.1 L/kg
[12]
  CLint scaled: 1.67 mL/min/kg
[13]
  half-life: 1 h
[3]
  remaining at 0.5 h: 57%
[14]
  clearance: 18.3 mL/min/kg
Mus musculus [15]
  inhibition in vivo at 30 mg/kg: 90%
[16]
  bioavailability: 109%
[5]
  pKi: 8.40
[17]
  CLint scaled: 26.7 mL/min/kg
[6]
  pIC50: < 4.00
[18]
  CLint scaled: 100 mL/min/kg
[19]
  AUC: 8900 ng·h/mL
[20]
  Vd: 1.5 L/kg
Mus musculus [21]
  inhibition in vivo at 30 mg/kg: 93%
[22]
  half-life: 5.1 h
Mus musculus [23]
  inhibition in vivo at 30 mg/kg: 95%
Mus musculus [24]
  inhibition in vivo at 30 mg/kg: 95%
Mus musculus [25]
  inhibition in vivo at 30 mg/kg: 90%
[26]
  AUC: 6810 ng·h/mL
Mus musculus [27]
  inhibition in vivo at 30 mg/kg: 87%
[28]
  clearance: 6.67 mL/min/kg
[29]
  bioavailability: 100%
[30]
  CLint scaled: 3.33 mL/min/kg
[31]
  CLint scaled: 25 mL/min/kg
[32]
  Vd: 1.7 L/kg

## CC(C)(Oc1ccccc1Cl)C(=O)N[C@H]1C2CC3CC1C[C@](S(C)(=O)=O)(C3)C2
[1]
  pIC50: 5.27
[2]
  pIC50: 6.92
[4]
  pKi: 8.30
[5]
  pKi: 8.70
[6]
  pIC50: < 4.00

## CC(=O)NS(=O)(=O)[C@]12CC3CC(C1)[C@@H](NC(=O)C(C)(C)Oc1ccc(Cl)cc1)C(C3)C2
[4]
  pKi: 6.77
[5]
  pKi: 6.96

## CC(C)(Oc1c(Cl)cc(F)cc1Cl)C(=O)N[C@H]1C2CC3CC1C[C@](S(N)(=O)=O)(C3)C2
[1]
  pIC50: 5.05
[2]
  pIC50: 6.72
[3]
  remaining at 0.5 h: 55%
[4]
  pKi: 8.52
[5]
  pKi: 8.70
[6]
  pIC50: < 4.00

## CC(C)(Oc1ccc(F)cc1Cl)C(=O)N[C@H]1C2CC3CC1C[C@](S(=O)(=O)CC(N)=O)(C3)C2
[1]
  pIC50: 5.48
[2]
  pIC50: 6.52
[3]
  remaining at 0.5 h: 59%
[4]
  pKi: 8.10
[5]
  pKi: 8.40
[6]
  pIC50: < 4.00

## CC(C)(Oc1ccc(F)cc1Cl)C(=O)N[C@H]1C2CC3CC1C[C@](S(=O)(=O)CCCN1CCOCC1)(C3)C2
[1]
  pIC50: 4.82
[2]
  pIC50: 6.30
[3]
  remaining at 0.5 h: < 1%
[4]
  pKi: 6.96
[5]
  pKi: 7.42
[6]
  pIC50: 4.06

## CC(C)(Oc1ccccc1C(F)(F)F)C(=O)N[C@H]1C2CC3CC1C[C@](S(C)(=O)=O)(C3)C2
[1]
  pIC50: < 4.00
[2]
  pIC50: 6.92
[4]
  pKi: 8.15
[5]
  pKi: 8.52
[6]
  pIC50: < 4.00

## CC(C)(Oc1ccccc1OC(F)(F)F)C(=O)N[C@H]1C2CC3CC1C[C@](S(N)(=O)=O)(C3)C2
[3]
  remaining at 0.5 h: 38%
[5]
  pKi: 8.52
[6]
  pIC50: < 4.00
